Only some compounds are listed: those with a hit (about 1.3% of all), similar ones and a draw of the others.
G6PDH CS – counter-screen for G6PDH assay hits: L. mesenteroides G6PDH inhibition. Purified L. mesenteroides G6PDH, diaphorase/resazurin coupled fluorescence, 45 min. 200,000 tested, 0.12% active. inhibition, % at 5 µM; in the data active = inhibition above about 50%
TbHK1 inh – T. brucei hexokinase 1 inhibition. 220,000 tested, 0.11% active. recombinant TbHK1, G6PDH-coupled NADH A340. inhibition, % at 10 µM;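 active = inhibition of 50% or more in the single-dose primary screen; inactive = inhibition below 50%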
PfGluPho inh – PfG6PD (Plasmodium falciparum) enzyme inhibition. PfGluPho enzyme, NADPH resazurin-diaphorase fluorescence. 350,000 tested, 0.78% active. AID 504690. inhibition, % at 20 µM;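 active = inhibition reaching at least a set limit at 20 µM in the primary screen, cut at about 59% in these data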
HKDC1 inhibitor – HKDC1 (human) hexokinase inhibition. 340,000 tested, 0.16% active. Q2TB90. inhibition, % at 20 µM. recombinant HKDC1, G6PDH/diaphorase resazurin coupled fluorescence. AID 493160;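 active = inhibition above about 35% when tested at 20 µM, limit read from the data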
Target sequence (Q2TB90 whole entry, looked up): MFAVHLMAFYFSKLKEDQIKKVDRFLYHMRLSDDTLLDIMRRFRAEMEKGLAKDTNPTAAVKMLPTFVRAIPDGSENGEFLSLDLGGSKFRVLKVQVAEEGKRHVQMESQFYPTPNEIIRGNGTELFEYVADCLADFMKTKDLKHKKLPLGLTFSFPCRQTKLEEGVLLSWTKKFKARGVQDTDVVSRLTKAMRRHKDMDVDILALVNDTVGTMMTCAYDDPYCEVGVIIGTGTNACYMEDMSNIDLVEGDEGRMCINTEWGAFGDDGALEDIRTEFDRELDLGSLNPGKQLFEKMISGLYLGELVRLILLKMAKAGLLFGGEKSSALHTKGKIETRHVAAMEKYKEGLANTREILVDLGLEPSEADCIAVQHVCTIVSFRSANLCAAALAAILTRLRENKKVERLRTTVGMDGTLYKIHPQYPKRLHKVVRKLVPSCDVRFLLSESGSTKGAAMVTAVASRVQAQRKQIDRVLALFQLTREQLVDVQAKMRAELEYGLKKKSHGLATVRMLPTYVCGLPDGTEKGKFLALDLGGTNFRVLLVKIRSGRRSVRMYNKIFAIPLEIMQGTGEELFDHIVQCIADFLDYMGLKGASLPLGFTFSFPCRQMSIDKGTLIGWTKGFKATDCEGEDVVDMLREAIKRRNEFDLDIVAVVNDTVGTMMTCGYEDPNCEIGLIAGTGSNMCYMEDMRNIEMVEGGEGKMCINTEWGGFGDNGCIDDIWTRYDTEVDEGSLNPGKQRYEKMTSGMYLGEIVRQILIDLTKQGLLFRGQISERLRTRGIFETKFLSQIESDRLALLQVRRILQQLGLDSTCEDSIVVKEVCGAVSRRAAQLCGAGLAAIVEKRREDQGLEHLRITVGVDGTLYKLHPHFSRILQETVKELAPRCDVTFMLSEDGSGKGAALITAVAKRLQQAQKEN
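Test system: Recombinant HKDC1 (HK5) hexokinase enzyme, produced in-house | Input: HKDC1 at 5 µg/mL | Buffer or medium: Tris pH 8.0 buffer with MgCl2, Tween-20, BSA, BME | Schedule: 90 min reaction incubation at room temperature, dark | Technique: Resazurin-to-resorufin fluorescence via G6PDH and diaphorase coupling, 525/613 nm | Controls: DMSO wells with and without enzyme mix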
Diaph inh CS – counter-screen for diaphorase-based assays: diaphorase inhibitors and chemical oxidizers; 190,000 tested, 0.69% active; inhibition, % at 20 µM; diaphorase resazurin-to-resorufin fluorescence, NADH, 16 min; bacterial (C. kluyveri) enzyme, not human; AID 1217;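 active = primary screen inhibition at 20 µM above a set limit, cut at about 50% in these data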
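controls = No-NADH positive control and DMSO neutral control | system = Clostridium kluyveri diaphorase enzyme | timing = reaction incubation of 16 min at room temperature | signal = resorufin fluorescence 544/590 nm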
PfGluPho conf – PfG6PD inhibition, single-dose confirmed; shares compounds with PfGluPho inh; recombinant PfGluPho, NADPH-diaphorase-resazurin fluorescence; inhibition, % at 20 µM; 2,400 tested, 34% active;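 active = inhibition of at least 50% at 20 µM in any single replicate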
Diaphorase 10uM – counter-screen for P. falciparum G6PD inhibitors: diaphorase inhibitors, oxidizers; shares compounds with PfGluPho inh; diaphorase-coupled resazurin reduction, fluorescence, NADPH 10 uM; inhibition, % at 20 µM; 820 tested, 39% active; AID 504862;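 active = average inhibition reaching 50% or more with the compound at 20 µM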;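 note: resorufin red fluorescence formed as diaphorase reduces resazurin using NADPH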
Diaph ctr 30uM – inhibits diaphorase or oxidizes, flagging false PfG6PD hits. shares compounds with PfGluPho inh. 820 tested, 29% active. Diaphorase/resazurin coupled assay, resorufin fluorescence, 30 uM NADPH. inhibition, % at 20 µM;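 active = inhibition averaging 50% or more, tested at 20 µM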
Hits are given with their value; . = inactive; / = not tested or not shown.

SMILES | G6PDH CS | TbHK1 inh | PfGluPho inh | HKDC1 inhibitor | Diaph inh CS | PfGluPho conf | others
O=C(Nc1ccc(N2CCCC2)c(Cl)c1)c1ccc(Br)o1 | . | . | 59 | . | . | .
S=c1cnc2ccccc2[nH]1 | . | . | 64.0 | . | . | .
CCOc1ccc(-c2cccc(NC(=O)COc3ccccc3)c2)nn1 | / | / | . | . | / | /
CCCCC(NC(=O)Cc1c(C)c2cc3c(C)c(C)oc3c(C)c2oc1=O)C(=O)O (centres undefined) | / | / | . | . | / | /
CC(=O)c1cccc(OCC(=O)c2cc(C)n(-c3cc(C)on3)c2C)c1 | . | . | 116.6 | . | . | 61.6 | Diaphorase 10uM=61.8;Diaph ctr 30uM=54.7
CC(C)[C@@H]1NC(=O)c2cc([N+](=O)[O-])cc(I)c2NCCC[C@@H](C(N)=O)NC(=O)[C@H](CO)NC1=O | . | . | . | . | . | /
O=C(O)c1c(NC(=O)c2cccc3ccccc23)sc2c1CCC2 | . | . | . | . | . | /
Cc1nnc(N/N=C/c2ccc(-c3ccccc3F)o2)n1N | . | . | 67 | . | . | 56 | Diaphorase 10uM=.;Diaph ctr 30uM=.
CCn1c(SCc2nc3ccccc3[nH]2)nnc1-c1cnccn1 | . | . | 67 | . | . | .
CC1=CC(=O)C=C(C)C1=NOc1ccccc1[N+](=O)[O-] | . | . | 68.9 | . | . | .
CCC(CO)Oc1cc(NCc2ccccc2)c2ncn(C(C)C)c2c1 (centres undefined) | / | / | . | . | / | /
Cn1nc(C(=O)Nc2ccccc2)c2c1-c1ccccc1S(=O)(=O)C2 | / | / | . | . | / | /
COc1ccc(NC(=O)CSc2nnc(-c3cccc(O)c3)o2)cc1 | / | / | 80 | . | / | .
O=C(CSc1nnc(-c2ccc(O)cc2)o1)Nc1ccccc1 | / | / | . | . | / | /
Cc1ccc2nc(SCc3nnc(-c4cccs4)o3)[nH]c2c1 | . | . | 84 | . | . | .
CCCCCc1nc2ccccc2c(=O)n1NC(=O)c1c(O)c2cccc3c2n(c1=O)CCC3 | / | . | / | / | / | /
c1ccc2[nH]c(CCCc3nc4ccccc4[nH]3)nc2c1 | / | / | . | . | / | /
COc1ccc(C(CC(=O)O)NC(=O)c2sc3ccccc3c2Cl)cc1 (centres undefined) | . | . | . | . | . | /
Nc1nc2ccc(S(=O)(=O)N3CCCCC3)cc2s1 | . | . | 64.8 | . | . | .
Cc1occc1C(=O)N(Cc1nc(-c2ccccc2)no1)C(C)C | / | / | . | . | / | /
c1ccc(CSc2cc3ccccc3[nH]2)cc1 | / | / | . | . | / | /
Cc1ccc(CSC2=NCCN2S(=O)(=O)c2ccccc2)cc1 | . | . | . | . | . | /
CC1CN(c2ccccc2)NC1=O (centres undefined) | . | . | 105.8 | . | . | 107.0 | Diaphorase 10uM=.;Diaph ctr 30uM=.
COc1cccc2sc3ccc(C#CC4(O)CCCCC4)cc3c(=O)c12 | / | / | 68.1 | . | / | .
Cc1cc(C)c(S(=O)(=O)Oc2ccccc2[N+](=O)[O-])c(C)c1 | / | / | . | . | / | /
SMILES | G6PDH CS | TbHK1 inh | PfGluPho inh | HKDC1 inhibitor | Diaph inh CS | PfGluPho conf | others
CC1=C/C(=N\OS(=O)(=O)c2ccccc2)C(C(C)C)=CC1=O | . | . | 98.5 | . | 101.3 | 96.3 | Diaphorase 10uM=76.4;Diaph ctr 30uM=62.9
O=C1NC(C(=O)O)=CC(c2ccc([N+](=O)[O-])cc2)N1 (centres undefined) | / | . | 65 | . | / | .
S=c1[nH]nc(-c2cc(-c3ccccc3)n[nH]2)n1/N=C/C=C/c1ccco1 | / | . | . | . | / | /
COc1ccc(CNC(=O)Cc2cn(C)c3ccccc23)c(OC)c1 | / | / | 79 | . | / | 55 | Diaphorase 10uM=.;Diaph ctr 30uM=52
CC1=C/C(=N\OS(=O)(=O)c2ccccc2)C(C)=CC1=O | . | . | 110.7 | . | 100.5 | 105.4 | Diaphorase 10uM=97.6;Diaph ctr 30uM=102.9
Cc1cc(=O)oc2cc(OCC(=O)N3CCOCC3)ccc12 | . | . | 68 | . | . | .
O=C(O)c1ccc(-c2ccc(/C=N/Nc3ccc([N+](=O)[O-])cc3)o2)cc1 | / | . | 71 | . | / | .
CCOC(=O)c1c(C2COc3ccccc3O2)csc1NC(=O)c1ccco1 (centres undefined) | . | . | 84 | . | . | 54 | Diaphorase 10uM=.;Diaph ctr 30uM=.
O=C(NCc1cccnc1)C(=O)NCC(c1ccco1)N1CCN(c2ccccc2F)CC1 (centres undefined) | . | . | . | . | . | /

Screening results as filed in PubChem.
